Measurements published in ChEMBL document CHEMBL1126273, “Design and synthesis of some substrate analogue inhibitors of phospholipase A2 and investigations by NMR and molecular modeling into the binding interactions in the enzyme-inhibitor complex” (J Med Chem, 1992).

Experiments:
[1] = target: T1, Phospholipase A2, major isoenzyme (Sus scrofa, UniProt P00592); assay: In vitro inhibition of porcine pancreatic phospholipase A2 evaluated by monomeric substrate assay
Summary of the method: (§1)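 The monomeric thioester substrate was used at 5.44 mM, below its CMC of 14 mM. The assay also held 0.2 mM DTNB, 0.25 mM CaCl2 and 0.5 μg/mL porcine pancreatic PLA2 in 10 mM sodium phosphate pH 7.5. Inhibitor or methanol made up 2.5% of the volume. Rates were followed over 16 h at about 22 °C. Inhibition was calculated against solvent controls after subtracting nonenzymic hydrolysis.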

[2] = target: T1, Phospholipase A2, major isoenzyme; assay: In vitro inhibition of porcine pancreatic phospholipase A2 evaluated by Deoxycholate-phospholipid mixed micelle assay; not active at the highest concentration tested
Summary of the method: (§2)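 Porcine pancreatic PLA2 at 0.074 μg/mL, with 2 mM CaCl2, 2.4 mM sodium deoxycholate and 100 μM 1-stearoyl-2-arachidonoyl-L-phosphatidylcholine traced with 22 000 dpm 1-stearoyl-2-[14C]arachidonoyl-PC, in 50 mM Tris-HCl pH 8.2. Inhibitor was added in methanol at 1% of assay volume. After 8 min at 37 °C, released [14C]arachidonic acid was extracted and counted by scintillation, under hopping-kinetics conditions.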

[3] = target: Phospholipase A2, major isoenzyme (Sus scrofa) (UniProt P00592); assay: In vitro inhibition of porcine pancreatic phospholipase A2 by Deoxycholate-phospholipid mixed micelle assay at 30 uM
Phospholipase A2, major isoenzyme (Sus scrofa), sequence (P00592 23-146 limits assumed): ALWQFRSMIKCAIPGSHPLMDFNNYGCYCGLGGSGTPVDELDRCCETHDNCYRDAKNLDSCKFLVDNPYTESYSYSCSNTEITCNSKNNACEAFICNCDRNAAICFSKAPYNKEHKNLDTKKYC

[4] = target: T1, Phospholipase A2, major isoenzyme; assay: In vitro inhibition of porcine pancreatic phospholipase A2 evaluated by monomeric substrate assay; not active at the highest concentration tested; summary of the method: as §1
[5] = target: T1, Phospholipase A2, major isoenzyme; assay: In vitro inhibition of porcine pancreatic phospholipase A2 evaluated by Deoxycholate-phospholipid mixed micelle assay; summary of the method: as §2

T1 sequence (P00592 whole entry): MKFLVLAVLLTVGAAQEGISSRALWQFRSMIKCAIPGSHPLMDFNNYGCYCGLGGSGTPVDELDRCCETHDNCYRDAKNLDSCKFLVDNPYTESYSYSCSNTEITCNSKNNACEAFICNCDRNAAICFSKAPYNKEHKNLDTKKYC

| Compound | IC50 [1] [µM] | IC50 [2] | IC50 [5] [µM] | other results |
| --- | --- | --- | --- | --- |
| C[N+](C)(C)CCOP(=O)([O-])OCCNC(=O)Cc1ccc2ccccc2c1 | > 1000 | Not Active | – | – |
| CCCCCC/C=C/CC(=O)N[C@H](COP(=O)([O-])OCC[N+](C)(C)C)CC(C)C | – | – | – | IC50 [4]: Not Active |
| CCCCCCCCCCCCCCCC(=O)NCCOP(=O)([O-])OCC[N+](C)(C)C | 4 | – | 300 | – |
| CCCCCCCCCCCCCCCC(=O)N[C@@H](COP(=O)([O-])OCC[N+](C)(C)C)CC(C)C | 0.23 | – | 30 | – |
| CCCCCCCCCCCC(=O)NCCOP(=O)([O-])OCC[N+](C)(C)C | – | Not Active | – | IC50 [4]: Not Active |
| CCCCCCCCCCCCCCCC(=O)N[C@H](C)COP(=O)([O-])OCC[N+](C)(C)C | 1.4 | – | 189 | – |
| CCCCCCCCCCCCCCCC(=O)N[C@@H](COP(=O)(O)O)Cc1ccccc1 | 5 | – | – | inhibition [3]: 42% |

More lines, main results first:

| IC50 [1] [µM] | IC50 [2] | IC50 [5] [µM] | Compound | other results |
| --- | --- | --- | --- | --- |
| 6 | – | – | CCCCCC/C=C/CC(=O)N[C@@H](COP(=O)([O-])OCC[N+](C)(C)C)CC(C)C | – |
| 10 | – | – | CCCCCCCCCCCCCCCC(=O)N[C@@H](COP(=O)(O)O)CC(C)C | inhibition [3]: 22% |
| 160 | Not Active | – | CC(C)C[C@H](COP(=O)([O-])OCC[N+](C)(C)C)NC(=O)Cc1ccc2ccccc2c1 | – |
| – | – | 15 | CCCCCCCCCCCCCCCCCCOC[C@H](COP(=O)([O-])OCC[N+](C)(C)C)NC(=O)CCCCCCCCCCCCCCC | – |
| 4.5 | Not Active | – | CCCCCCCCCCCCCCCC(=O)N[C@H](COP(=O)([O-])OCC[N+](C)(C)C)CC(C)C | – |
| – | Not Active | – | C[N+](C)(C)CCOP(=O)([O-])OCCNC(=O)c1ccc2ccccc2c1 | – |
| 0.03 | – | 2.6 | CCCCCCCCCCCCCCCC(=O)N[C@@H](COP(=O)(O)OCCO)CC(C)C | – |
| 0.03 | – | 3.5 | CCCCCCCCCCCCCCCC(=O)OCC(COP(=O)(O)OCCO)NC(=O)CCCCCCCCCCCCC (stereo unspecified) | – |
